Measured values from ChEMBL document CHEMBL1126868, “Inhibitors of blood platelet cAMP phosphodiesterase. 4. Structural variation of the side-chain terminus of water-soluble 1,3-dihydro-2H-imidazo[4,5-b]quinolin-2-one derivatives” (J Med Chem, 1993).
Values joined by “and” are separate entries in the source; they are usually repeats but may differ in a detail not shown here. Identical values can stand only once.

Tests used:
[1] = % metabolized in monkey S-9 after 2 hours (1 ug/ml); format: ADME; conditions: simiiformes, monkey S-9 fraction; read-out: Activity
How it was run: (§1)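 Monkey liver homogenised at 0 °C in 3 volumes isotonic KCl (0.05 M phosphate, pH 7.4), spun 9000g 30 min to give S-9. Triplicate incubations at 37 °C for 2 h with cofactor mix (glucose-6-phosphate, NADP, nicotinamide, MgCl2), final drug 1 or 10 μg/mL. Parent measured by fluorescence HPLC after MeOH protein precipitation; % metabolized = 100% minus % remaining at 2 h versus t=0.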

Homo sapiens [2] = organism: Homo sapiens; test: Inhibition of human platelet aggregation induced by ADP after 15 min incubation with platelet rich plasma; format: functional; conditions: 0.25 h
How it was run: (§2)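 Human platelet-rich plasma was preincubated with drug for 3 min (standard) or 15 min, then aggregation was induced with 5.86 μM ADP. Aggregation at a range of drug concentrations was compared with vehicle-treated controls, and IC50 was taken from dose-response curves. Values are single, duplicate or triplicate (with SD) determinations.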

[3] = % metabolized in monkey S-9 after 2 hours (10 ug/ml); format: ADME; conditions: simiiformes, monkey S-9 fraction; read-out: Activity; how it was run: as §1
[4] = half-life (t1/2 min); format: ADME; conditions: for T1/2: 2 h
How it was run: (§3)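 Same monkey liver S-9 incubation (37 °C, final drug 1 or 10 μg/mL, triplicate). Aliquots taken at 0, 15, 30, 60, 90 and 120 min, quenched with MeOH and analysed for parent by fluorescence HPLC peak height. Half-life = ln 2 divided by the slope of a least-squares linear regression of peak height against time.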

Homo sapiens [5] = organism: Homo sapiens; test: Inhibition of human platelet aggregation induced by ADP after 3 min incubation with platelet rich plasma; format: functional; conditions: 0.05 h; how it was run: as §2
[6] = Aqueous solubility; format: physicochemical; conditions: read-out: S
How it was run: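 A 10-mg sample was placed in 0.5 mL water and diluted stepwise up to 10 mL, or until it dissolved. Solubility is reported in mg/mL.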

Phosphodiesterase 3 [7] = target: T1, Phosphodiesterase 3 (Homo sapiens, UniProt Q14432+Q13370); test: Inhibition of human platelet aggregation cAMP PDE in vitro; format: functional
How it was run: (§4)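 Human platelet cAMP PDE assay run as in an earlier protocol, except that the [3H]adenosine product was resolved on DEAE Sephadex. Values are means of duplicate (deviation under 50% of mean) or triplicate determinations.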

Phosphodiesterase 3 [8] = target: T1, Phosphodiesterase 3; test: Inhibition of human blood platelet c-AMP phosphodiesterase; format: functional; how it was run: as §4
[9] = % metabolized in monkey S-9 after 2 hours (10 ug/mL); format: ADME; conditions: simiiformes, monkey S-9 fraction; read-out: Activity; how it was run: as §1
[10] = t1/2 (min); format: ADME; how it was run: as §3

| metabolised at 2 h, 1 ug/ml [1] | IC50 (Homo sapiens [2]) | metabolised at 2 h, 10 ug/ml [3] | half-life [4] | T1/2 [4] | IC50 (Homo sapiens [5]) | solubility [6] | IC50 (Phosphodiesterase 3 [7]) | IC50 (Phosphodiesterase 3 [8]) | metabolised at 2 h, 10 ug/mL [9] | half-life [10] | Structure (SMILES) |
| --- | --- | --- | --- | --- | --- | --- | --- | --- | --- | --- | --- |
| 4.9% | 8 nM | – | 24.6 h | – | 32 nM | > 10000 µg/mL | 1.03 nM | – | – | – | Cl.Oc1nc2cc3cc(OCCCc4nnnn4C4CCN(Cc5ccc(F)cc5)CC4)ccc3[nH]c-2n1 |
| 7.2% | 4 nM | – | 15.8 h | – | 39 nM | > 10000 µg/mL | 0.84 nM | – | – | – | Cl.Oc1nc2cc3cc(OCCCc4nnnn4C4CCN(Cc5ccccc5)CC4)ccc3[nH]c-2n1 |
| 25.2% | 6.4 nM | 9.6% | – | – | 25 nM | > 10000 µg/mL | 0.63 nM | – | – | – | Cl.O=S(=O)(CCCOc1ccc2[nH]c3nc(O)nc-3cc2c1)C1CCN(Cc2ccccc2)CC1 |
| 31.3% | 3 nM | – | 3.37 h | – | 12 nM | > 10000 µg/mL | 0.81 nM | – | – | – | CCC(CC)CN1CCC(n2nnnc2CCCOc2ccc3[nH]c4nc(O)nc-4cc3c2)CC1.Cl |

The next lines start with the molecule.

| Structure (SMILES) | metabolised at 2 h, 1 ug/ml [1] | IC50 (Homo sapiens [2]) | metabolised at 2 h, 10 ug/ml [3] | half-life [4] | T1/2 [4] | IC50 (Homo sapiens [5]) | solubility [6] | IC50 (Phosphodiesterase 3 [7]) | IC50 (Phosphodiesterase 3 [8]) | metabolised at 2 h, 10 ug/mL [9] | half-life [10] |
| --- | --- | --- | --- | --- | --- | --- | --- | --- | --- | --- | --- |
| Cl.O=S(=O)(CCCOc1ccc2[nH]c3nc(O)nc-3cc2c1)N1CCN(Cc2ccc(F)cc2)CC1 | 29.4% | 35 nM | 18% | 6.75 h | 4.02 h | 280 nM | > 20000 µg/mL | 4.96 nM | – | – | – |
| CCC(CC)CN1CCC(S(=O)(=O)CCCOc2ccc3[nH]c4nc(O)nc-4cc3c2)CC1.Cl | 17% | 9 nM | 22.4% | 6.08 h | 7.05 h | 39 nM | < 10000 µg/mL | 1.13 nM | – | – | – |
| Cl.O=S(=O)(CCCOc1ccc2[nH]c3nc(O)nc-3cc2c1)C1CCN(Cc2ccc(F)cc2)CC1 | – | 8.4 nM | – | – | – | 20 nM | > 10000 µg/mL | – | 1 nM | 53% | 2 h |
| O=C(CCCOc1ccc2[nH]c3nc(O)nc-3cc2c1)N1CCN(CC2CCCCC2)CC1 | 40.6% | – | 21.7% | – | 5.55 h and 2.4 h | – | – | – | – | – | – |
| Cl.Oc1nc2cc3cc(OCCCc4nnnn4C4CCN(CC5CCCCC5)CC4)ccc3[nH]c-2n1 | 22.9% | 3 nM | – | 5.13 h | – | 16 nM | > 10000 µg/mL | 0.81 nM | – | – | – |
| Cl.O=S(=O)(CCCOc1ccc2[nH]c3nc(O)nc-3cc2c1)N1CCN(Cc2ccccc2)CC1 | 67.7% | 60 nM | 21.2% | – | – | 130 nM | > 20000 µg/mL | 5.42 nM | – | – | – |
| Cl.O=C(NCCCOc1ccc2[nH]c3nc(O)nc-3cc2c1)N1CCN(CC2CCCCC2)CC1 | 58.5% | 18 nM | 23.6% | – | – | 72 nM | > 20000 µg/mL | 1.13 nM | – | – | – |
